Measured values from ChEMBL document CHEMBL2396538, “Synthesis and biological evaluation of a novel series of aryl S,N-ketene acetals as antileishmanial agents” (Bioorg Med Chem Lett, 2013).
pIC50: −log10 of the molar value. Calls of active or inactive are those of the source. The rule behind the calls is not given here.

Tests used:
[1] = test system: Leishmania donovani; test: Antileishmanial activity against amastigote stage of Leishmania donovani infected in golden hamster assessed as inhibition of parasite multiplication at 50 mg/kg, ip administered 5 days measured on day 7 by Giemsa staining assay relative to control; type: functional; conditions: for inhibition in vivo at 50 mg/kg: route intraperitoneal
Summary of the method: (§1)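 Golden hamster L. donovani model; 50 mg/kg given ip for 5 days. Biopsies were taken on day 7 after the last dose, and amastigotes were counted by Giemsa staining. Percent inhibition was derived by comparing infection intensity in treated versus untreated animals and against the initial count in treated animals.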

[2] = (§2) Selectivity index, ratio of CC50 for african green monkey vero cells to IC50 for amastigote stage of Leishmania donovani infected in mouse J774A.1 cells; type: functional
Summary of the method: (§3)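 Selectivity index calculated as CC₅₀ (Vero cells, 72 h MTT) divided by IC₅₀ against intracellular amastigotes in luciferase-reporter J-774A.1 macrophage assay.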

[3] = Cytotoxicity against african green monkey vero cells assessed as cell viability after 72 hrs by MTT assay; type: cell-based; conditions: chlorocebus sabaeus
Summary of the method: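 Exponentially growing Vero monkey kidney […] incubated with compounds for 72 h; viable cells detected with MTT (Mosmann method); CC₅₀ estimated.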

[4] = test system: Leishmania donovani; test: Antileishmanial activity against amastigote stage of Leishmania donovani infected in mouse J774A.1 cells assessed as parasite growth inhibition after 72 hrs by luciferase reporter gene assay; type: functional, organism-based; conditions: J774.A1, 72 h
Summary of the method: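 Mouse macrophage J-774A.1 cells (4 × 10^3/100 µL) were seeded, then infected with luciferase-transfected L. donovani promastigotes (4 × 10^4/100 µL), which transformed into intracellular amastigotes. Compounds at 0.62–40 µM for 72 h in CO₂ incubator. Medium replaced with PBS plus Steady-Glo; luminescence read. Growth inhibition versus untreated controls; IC₅₀ derived.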

[5] = test system: Leishmania donovani; test: Antileishmanial activity against promastigote stage of Leishmania donovani assessed as parasite growth inhibition at 25 uM after 72 hrs by luciferase reporter gene assay relative to untreated control; type: functional; conditions: for inhibition of growth at 25 µM: read-out: GI
Summary of the method: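 Luciferase-transfected L. donovani promastigotes (5 × 10^5/100 µL) exposed to compounds for 72 h. Suspension mixed 1:1 with Steady-Glo reagent; luminescence read as relative luminescence units. Inhibition calculated from luciferase activity of treated versus untreated parasites.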

[6] = test system: Vero; test: as §2; type: functional; summary of the method: as §3
[7] = test system: Leishmania donovani; test: Antileishmanial activity against Leishmania donovani infected in hamster assessed as inhibition of parasite multiplication relative to control; type: functional; summary of the method: as §1
[8] = test system: Syrian golden hamster; test: Toxicity in golden hamster at 50 mg/kg, ip and po administered 5 days measured on day 7; type: organism-based, Mesocricetus auratus; set-up: dose 50 mg/kg, route oral; conditions: in vivo, 120 h
[9] = test system: Leishmania donovani; test: Antileishmanial activity against amastigote stage of Leishmania donovani infected in golden hamster assessed as inhibition of parasite multiplication at 50 mg/kg, po administered 5 days measured on day 7 by Giemsa staining assay relative to control; type: functional
Summary of the method: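 L. donovani-infected hamsters received 50 mg/kg orally for 5 days. Post-treatment biopsy was on day 7 after the last dose, with Giemsa-stained amastigote counts. Percent inhibition came from comparing treated animals with untreated animals and with the treated animals' initial counts.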

[10] = Metabolic stability in hamster liver microsomes at 25 uM by HPLC analysis in absence of NADPH and presence of CYP suicidal inhibitor 1-ABZT; conditions: cricetinae

Row | Compound | inhibition in vivo at 50 mg/kg [1] | Ratio CC50/IC50 [2] | CC50 at 72 h [3] | pIC50 [4] | growth inhibition (GI) [5] | inhibition of growth at 25 µM [5] | inhibition [1] | Ratio CC50/IC50 [6] | inhibition (INH) [7] | Activity [8] | inhibition in vivo at 50 mg/kg [9] | Stability [10]
1 | NC[C@@H]1O[C@H](O[C@H]2[C@@H](O)[C@H](O[C@@H]3[C@@H](O)[C@H](N)C[C@H](N)[C@H]3O[C@H]3O[C@H](CO)[C@@H](O)[C@H](O)[C@H]3N)O[C@@H]2CO)[C@H](N)[C@@H](O)[C@@H]1O [PAROMOMYCIN] | 46% | 2 | 86.6 µM | 4.39 | inactive | – | – | – | – | – | – | –
2 | COc1cc(/C=C/C(=O)/C=C(\NC2CCCCC2)SC)cc(OC)c1OC | – | 7 | 22.7 µM | 5.46 | – | 98.9% | – | – | – | – | – | –
3 | Sodium stibogluconate | – | – | – | – | inactive | – | 89% | 7 | – | – | – | –
4 | COc1cc(/C=C/C(=O)/C=C(\Nc2ccc(F)cc2)SC)cc(OC)c1OC | 72% | 36 | 43.4 µM | 5.92 | – | 97.9% | – | – | – | – | – | –
5 | COc1ccc(N/C(=C\C(=O)/C=C/c2cc(OC)c(OC)c(OC)c2)SC)cc1 | 32% | 69 | 184 µM | 5.59 | – | 99.1% | – | – | – | – | – | –
6 | COc1cc(/C=C/C(=O)/C=C(\Nc2ccc(Cl)cc2)SC)cc(OC)c1OC | 21% | 36 | 57.9 µM | 5.80 | – | 98.7% | – | – | – | – | – | –
7 | COc1cc(/C=C/C(=O)/C=C(\NCc2ccccc2)SC)cc(OC)c1OC | – | 36 | 71.5 µM | 5.70 | – | 98.6% | inactive | – | – | – | – | –
8 | COc1cc(/C=C/C(=O)C=C(SC)SC)cc(OC)c1OC | – | – | – | – | – | – | – | – | 66% | – | – | –
9 | COc1cc(/C=C/C(=O)/C=C(\Nc2ccccc2)SC)cc(OC)c1OC | 83% | 31 | 64.6 µM | 5.68 | – | 96.2% | – | – | – | Non-toxic | 64% | Stable
